Results as given in ChEMBL document CHEMBL3352788, “Characterization of selective exosite-binding inhibitors of matrix metalloproteinase 13 that prevent articular cartilage degradation in vitro” (J Med Chem, 2014).

Tests used:
Liver microsome = experiment: Half life in human liver microsomes by LC-MS/MS analysis; assay type: ADME
In short: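 Compound at 1 μM with 1 mg/mL liver microsomes in 100 mM potassium phosphate pH 7.4 at 37 °C with shaking. Reaction started with 1 mM NADPH (final). Aliquots were taken at 0, 5, 10, 20, 40 and 60 min and quenched in acetonitrile. Parallel incubations without NADPH were run.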

Caspase-2 (Homo sapiens) = biological target: T1, Caspase-2 (Homo sapiens) (UniProt P42575); experiment: Inhibition of recombinant human caspase 2 using DEVDAA substrate at up to 5 uM after 3 hrs
T1 sequence (whole entry): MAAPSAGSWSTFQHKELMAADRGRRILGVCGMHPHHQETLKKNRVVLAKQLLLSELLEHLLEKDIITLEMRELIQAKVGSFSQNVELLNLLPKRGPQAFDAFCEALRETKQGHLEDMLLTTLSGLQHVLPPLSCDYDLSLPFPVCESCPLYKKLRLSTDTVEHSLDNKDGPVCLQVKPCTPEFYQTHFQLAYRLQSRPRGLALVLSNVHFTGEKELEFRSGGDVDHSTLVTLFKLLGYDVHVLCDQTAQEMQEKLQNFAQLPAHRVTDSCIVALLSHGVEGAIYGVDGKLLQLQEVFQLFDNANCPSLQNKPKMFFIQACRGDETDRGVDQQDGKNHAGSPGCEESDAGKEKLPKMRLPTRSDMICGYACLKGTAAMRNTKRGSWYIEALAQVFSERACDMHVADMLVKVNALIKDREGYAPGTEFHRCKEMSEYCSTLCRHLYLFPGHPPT
In short: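 Outsourced microfluidic protease panel. Compound was preincubated with each protease for 30 min at 25 °C, then peptide substrate was added for 3 h at 25 °C and quenched with SDS/EDTA/iodoacetate. Substrate-to-product conversion was measured on LabChip. Compounds were tested singly in a 12-point 3-fold dilution series, top 20 μM (5 μM for two reference compounds).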

Cytochrome P450 1A2 = biological target: T2, Cytochrome P450 1A2 (Homo sapiens, UniProt P05177); experiment: (§1) Inhibition of CYP1A2 (unknown origin) using tacrin substrate at 20 uM; assay type: ADME; details: 20 µM
T2 sequence (P05177 whole entry): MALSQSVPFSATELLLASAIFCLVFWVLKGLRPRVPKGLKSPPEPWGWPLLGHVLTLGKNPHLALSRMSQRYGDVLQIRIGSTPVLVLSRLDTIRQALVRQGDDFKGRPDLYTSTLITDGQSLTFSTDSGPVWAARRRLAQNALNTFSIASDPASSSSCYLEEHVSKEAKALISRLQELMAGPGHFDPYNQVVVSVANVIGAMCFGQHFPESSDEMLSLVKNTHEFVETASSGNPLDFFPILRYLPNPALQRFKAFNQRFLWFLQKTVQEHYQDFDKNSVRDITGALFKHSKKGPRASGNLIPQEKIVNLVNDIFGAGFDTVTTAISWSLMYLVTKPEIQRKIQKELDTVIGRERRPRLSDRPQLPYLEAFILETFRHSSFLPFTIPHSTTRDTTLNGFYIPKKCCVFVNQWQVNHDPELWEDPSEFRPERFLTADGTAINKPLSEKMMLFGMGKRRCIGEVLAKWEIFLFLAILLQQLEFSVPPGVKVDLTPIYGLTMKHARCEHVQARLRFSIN
In short: (§2)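 Human liver microsomes with probe substrate and an NADPH-regenerating system in 0.1 M potassium phosphate pH 7.4 at 37 °C, run in duplicate. Inhibitor at 0–20 μM (0–2.5 μM for one compound), eight concentrations. Reactions were stopped with acetonitrile/formic acid containing isotope-labelled internal standard, and metabolite area ratios were compared with and without inhibitor. IC50 was taken by linear interpolation between bracketing concentrations.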

Cytochrome P450 2C8 = biological target: T3, Cytochrome P450 2C8 (Homo sapiens, UniProt P10632); experiment: (§3) Inhibition of CYP2C8 (unknown origin) using amodiaquine substrate at 20 uM; assay type: ADME; details: 20 µM; in short: as §2
T3 sequence (P10632 whole entry): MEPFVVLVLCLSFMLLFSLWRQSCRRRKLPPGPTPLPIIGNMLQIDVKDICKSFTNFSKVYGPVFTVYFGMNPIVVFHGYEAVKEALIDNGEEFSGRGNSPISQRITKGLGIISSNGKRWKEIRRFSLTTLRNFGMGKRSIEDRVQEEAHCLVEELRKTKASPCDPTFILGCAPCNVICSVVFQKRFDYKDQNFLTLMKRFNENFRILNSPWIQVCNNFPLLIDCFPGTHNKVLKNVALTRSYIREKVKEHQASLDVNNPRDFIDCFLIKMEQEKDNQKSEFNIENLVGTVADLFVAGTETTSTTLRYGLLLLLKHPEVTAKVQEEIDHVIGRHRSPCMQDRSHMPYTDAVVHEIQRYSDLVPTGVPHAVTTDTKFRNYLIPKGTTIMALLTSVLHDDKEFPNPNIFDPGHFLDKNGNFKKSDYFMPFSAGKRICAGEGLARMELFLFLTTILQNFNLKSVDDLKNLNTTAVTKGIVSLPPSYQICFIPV

Cytochrome P450 2C9 = Cytochrome P450 2C9 (Homo sapiens, UniProt P11712); experiment: (§4) Inhibition of CYP2C9 (unknown origin) using diclofenac substrate at 20 uM; assay type: ADME; details: 20 µM; in short: as §2
Cytochrome P450 2C19 = Cytochrome P450 2C19 (Homo sapiens, UniProt P33261); experiment: (§5) Inhibition of CYP2C19 (unknown origin) using (S)-mephentoin substrate at 20 uM; assay type: ADME; details: 20 µM; in short: as §2
Cytochrome P450 2D6 = Cytochrome P450 2D6 (Homo sapiens, UniProt P10635); experiment: (§6) Inhibition of CYP2D6 (unknown origin) using dextromethophan substrate at 20 uM; assay type: ADME; details: 20 µM; in short: as §2
CYP1A2 [1] = biological target: T4, CYP1A2 (Homo sapiens, UniProt P05177); experiment: as §1; assay type: ADME; details: probe tacrin; in short: as §2
CYP2C8 [2] = biological target: T5, CYP2C8 (Homo sapiens, UniProt P10632); experiment: as §3; assay type: ADME; details: probe amodiaquine; in short: as §2
CYP2C9 [3] = biological target: T6, CYP2C9 (Homo sapiens, UniProt P11712); experiment: as §4; assay type: ADME; details: probe diclofenac; in short: as §2
CYP2C19 [4] = biological target: T7, CYP2C19 (Homo sapiens, UniProt P33261); experiment: as §5; assay type: ADME; details: probe (S)-mephentoin; in short: as §2
CYP2D6 [5] = biological target: T8, CYP2D6 (Homo sapiens, UniProt P10635); experiment: as §6; assay type: ADME; details: probe dextromethophan; in short: as §2
CYP1A2 [6] = biological target: T4, CYP1A2; experiment: Inhibition of CYP1A2 (unknown origin) using tacrin substrate at 2.5 uM; assay type: ADME; details: probe tacrin; in short: as §2
CYP2B6 = CYP2B6 (Homo sapiens, UniProt P20813); experiment: Inhibition of CYP2B6 (unknown origin) using bupropion substrate at 2.5 uM; assay type: ADME; details: probe bupropion; in short: as §2
CYP2C8 [7] = biological target: T5, CYP2C8; experiment: Inhibition of CYP2C8 (unknown origin) using amodiaquine substrate at 2.5 uM; assay type: ADME; details: probe amodiaquine; in short: as §2
CYP2C9 [8] = biological target: T6, CYP2C9; experiment: Inhibition of CYP2C9 (unknown origin) using diclofenac substrate at 2.5 uM; assay type: ADME; details: probe diclofenac; in short: as §2
CYP2C19 [9] = biological target: T7, CYP2C19; experiment: Inhibition of CYP2C19 (unknown origin) using (S)-mephentoin substrate at 2.5 uM; assay type: ADME; details: probe (S)-mephentoin; in short: as §2
CYP2D6 [10] = biological target: T8, CYP2D6; experiment: Inhibition of CYP2D6 (unknown origin) using dextromethophan substrate at 2.5 uM; assay type: ADME; details: probe dextromethophan; in short: as §2
CYP3A4 [11] = biological target: T9, CYP3A4 (Homo sapiens, UniProt P08684); experiment: Inhibition of CYP3A4 (unknown origin) using midazolam substrate at 2.5 uM; assay type: ADME; details: probe midazolam; in short: as §2
CYP3A4 [12] = biological target: T9, CYP3A4; experiment: Inhibition of CYP3A4 (unknown origin) using testosterone substrate at 2.5 uM; assay type: ADME; details: probe testosterone; in short: as §2

T6 sequence (P11712 whole entry): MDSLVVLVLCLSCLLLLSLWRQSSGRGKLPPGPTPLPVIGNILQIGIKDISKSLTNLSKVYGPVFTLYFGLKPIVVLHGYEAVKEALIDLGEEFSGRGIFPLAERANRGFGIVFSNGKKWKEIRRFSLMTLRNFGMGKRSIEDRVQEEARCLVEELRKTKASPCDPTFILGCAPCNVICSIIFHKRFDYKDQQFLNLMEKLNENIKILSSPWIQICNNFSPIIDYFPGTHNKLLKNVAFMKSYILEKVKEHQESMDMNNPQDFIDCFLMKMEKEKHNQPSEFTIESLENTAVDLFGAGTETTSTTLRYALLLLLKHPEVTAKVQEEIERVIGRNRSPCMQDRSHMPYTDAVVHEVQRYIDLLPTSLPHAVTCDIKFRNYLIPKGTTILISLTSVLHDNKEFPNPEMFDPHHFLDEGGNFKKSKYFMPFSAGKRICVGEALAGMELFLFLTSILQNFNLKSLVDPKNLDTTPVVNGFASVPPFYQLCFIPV
T7 sequence (P33261 whole entry): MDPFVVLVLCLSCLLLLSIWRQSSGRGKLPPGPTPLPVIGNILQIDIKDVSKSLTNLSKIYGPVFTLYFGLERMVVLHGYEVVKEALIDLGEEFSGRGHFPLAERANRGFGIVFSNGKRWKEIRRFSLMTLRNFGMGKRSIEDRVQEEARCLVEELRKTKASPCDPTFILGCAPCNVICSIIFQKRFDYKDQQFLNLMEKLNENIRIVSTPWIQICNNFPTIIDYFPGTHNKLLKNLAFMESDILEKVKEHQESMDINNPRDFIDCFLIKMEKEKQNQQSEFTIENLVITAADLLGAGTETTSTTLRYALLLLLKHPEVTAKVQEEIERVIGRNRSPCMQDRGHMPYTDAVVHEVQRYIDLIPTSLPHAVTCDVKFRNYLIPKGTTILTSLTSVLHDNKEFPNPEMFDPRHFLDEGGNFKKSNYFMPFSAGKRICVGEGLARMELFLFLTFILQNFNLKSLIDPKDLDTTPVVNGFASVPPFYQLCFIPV
T8 sequence (P10635 whole entry): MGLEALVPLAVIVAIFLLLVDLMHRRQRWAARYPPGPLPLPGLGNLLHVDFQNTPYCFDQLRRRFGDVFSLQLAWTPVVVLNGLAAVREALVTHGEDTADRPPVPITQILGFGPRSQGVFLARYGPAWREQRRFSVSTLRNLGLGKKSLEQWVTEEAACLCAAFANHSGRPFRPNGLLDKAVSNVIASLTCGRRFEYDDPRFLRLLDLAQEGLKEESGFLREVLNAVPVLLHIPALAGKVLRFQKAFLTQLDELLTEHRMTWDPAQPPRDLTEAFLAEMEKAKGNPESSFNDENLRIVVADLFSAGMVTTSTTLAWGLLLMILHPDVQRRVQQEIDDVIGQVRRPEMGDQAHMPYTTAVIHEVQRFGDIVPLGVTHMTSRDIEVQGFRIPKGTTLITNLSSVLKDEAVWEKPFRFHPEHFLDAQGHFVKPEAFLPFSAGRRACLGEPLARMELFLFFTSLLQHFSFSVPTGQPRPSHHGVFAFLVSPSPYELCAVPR
T9 sequence (P08684 whole entry): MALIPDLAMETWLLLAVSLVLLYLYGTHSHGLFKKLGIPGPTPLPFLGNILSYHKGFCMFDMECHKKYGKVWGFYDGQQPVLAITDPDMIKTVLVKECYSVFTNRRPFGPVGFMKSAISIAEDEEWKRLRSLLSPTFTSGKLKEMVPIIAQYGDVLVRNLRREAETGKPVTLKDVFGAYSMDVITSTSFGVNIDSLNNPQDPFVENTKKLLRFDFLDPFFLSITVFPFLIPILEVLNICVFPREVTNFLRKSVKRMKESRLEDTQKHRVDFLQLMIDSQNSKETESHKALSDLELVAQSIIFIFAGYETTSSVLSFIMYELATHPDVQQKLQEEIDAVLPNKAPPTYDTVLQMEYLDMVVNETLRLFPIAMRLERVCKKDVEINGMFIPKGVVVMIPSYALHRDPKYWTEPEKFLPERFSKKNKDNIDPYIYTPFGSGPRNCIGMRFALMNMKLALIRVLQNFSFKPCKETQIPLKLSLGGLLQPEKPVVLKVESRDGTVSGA
Cytochrome P450 2C9, sequence (P11712 whole entry): as the sequence (P11712 whole entry) above
CYP2B6, sequence (P20813 whole entry): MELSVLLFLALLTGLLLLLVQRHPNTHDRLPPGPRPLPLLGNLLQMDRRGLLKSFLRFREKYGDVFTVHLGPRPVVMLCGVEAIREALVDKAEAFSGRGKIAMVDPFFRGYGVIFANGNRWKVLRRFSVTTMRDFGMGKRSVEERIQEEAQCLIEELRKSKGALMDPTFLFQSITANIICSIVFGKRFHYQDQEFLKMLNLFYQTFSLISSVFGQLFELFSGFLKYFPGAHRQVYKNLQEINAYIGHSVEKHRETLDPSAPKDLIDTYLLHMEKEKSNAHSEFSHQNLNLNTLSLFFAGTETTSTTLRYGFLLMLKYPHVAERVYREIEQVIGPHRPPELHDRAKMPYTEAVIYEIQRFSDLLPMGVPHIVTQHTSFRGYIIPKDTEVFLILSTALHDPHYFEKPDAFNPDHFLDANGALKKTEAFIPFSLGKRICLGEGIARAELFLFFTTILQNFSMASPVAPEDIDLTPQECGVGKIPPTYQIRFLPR
Cytochrome P450 2C19, sequence (P33261 whole entry): as the sequence (P33261 whole entry) above
Cytochrome P450 2D6, sequence (P10635 whole entry): as the sequence (P10635 whole entry) above

Compound: Oc1nc(SCc2ccc(Cl)cc2)nc2c1CCC2
- t1/2 (Liver microsome): 10.4 min

Compound: Cc1cc(CNC(=O)c2cc(C(=O)NCc3ccc(F)c(C)c3)ncn2)ccc1F
- inhibition (Caspase-2 (Homo sapiens)): < 10%
- inhibition (INH) (Cytochrome P450 1A2): > 10%
- inhibition (INH) (Cytochrome P450 2C8): > 10%
- inhibition (INH) (Cytochrome P450 2C9): > 10%
- inhibition (INH) (Cytochrome P450 2C19): > 10%
- inhibition (INH) (Cytochrome P450 2D6): > 10%

Compound: COC(=O)c1ccc(CSc2nc3c(c(=O)[nH]2)CCC3)cc1
- inhibition at 20 µM (CYP1A2 [1]): 29%
- inhibition at 20 µM (CYP2C8 [2]): < 50%
- inhibition at 20 µM (CYP2C9 [3]): 17%
- inhibition at 20 µM (CYP2C19 [4]): < 50%
- inhibition at 20 µM (CYP2D6 [5]): < 50%

Compound: Cn1c(=O)n(Cc2ccc(C(=O)O)cc2)c(=O)c2cc(C#CCc3ccccc3)ccc21
- inhibition (Caspase-2 (Homo sapiens)): < 10%
- inhibition at 2.5 µM (CYP1A2 [6]): 17%
- inhibition at 2.5 µM (CYP2B6): < 50%
- inhibition at 2.5 µM (CYP2C8 [7]): < 50%
- inhibition at 2.5 µM (CYP2C9 [8]): < 50%
- inhibition at 2.5 µM (CYP2C19 [9]): < 50%
- inhibition at 2.5 µM (CYP2D6 [10]): < 50%
- inhibition at 2.5 µM (CYP3A4 [11]): < 50%
- inhibition at 2.5 µM (CYP3A4 [12]): < 50%
